ChEMBL document CHEMBL1124735, “Dehydrogenase binding by tiazofurin anabolites” (J Med Chem, 1990)

Assays:
[1] = tested on: NC(=O)c1ccc[n+]([C@@H]2O[C@H](COP(=O)([O-])OP(=O)(O)OC[C@H]3O[C@@H](n4cnc5c(N)ncnc54)[C@H](O)[C@@H]3O)[C@@H](O)[C@H]2O)c1; experiment: In vitro inhibitory activity against pig heart lactate dehydrogenase (LDH); settings: Sus scrofa
How it was run: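 Pig heart enzymes (cytoplasmic MDH or LDH, from ammonium sulfate suspension) assayed in 0.05 M Tris HCl pH 9.0, with NAD as substrate; rates from NADH appearance by A340 (ε 6.22 mM⁻¹cm⁻¹) or fluorescence calibrated against NADH standards. Run at least in duplicate; kinetic constants from Lineweaver-Burk plots by linear regression.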

[2] = tested on: NC(=O)c1ccc[n+]([C@@H]2O[C@H](COP(=O)([O-])OP(=O)(O)OC[C@H]3O[C@@H](n4cnc5c(N)ncnc54)[C@H](O)[C@@H]3O)[C@@H](O)[C@H]2O)c1; experiment: In vitro inhibitory activity against bovine liver glutamate dehydrogenase (GDH)
[3] = tested on: NC(=O)c1ccc[n+]([C@@H]2O[C@H](COP(=O)([O-])OP(=O)(O)OC[C@H]3O[C@@H](n4cnc5c(N)ncnc54)[C@H](O)[C@@H]3O)[C@@H](O)[C@H]2O)c1; experiment: In vitro inhibitory activity against horse liver Alcohol dehydrogenase; settings: Equus caballus

Chain of Glutamate dehydrogenase 1, mitochondrial (Bos taurus), P00366 (P00366 whole entry): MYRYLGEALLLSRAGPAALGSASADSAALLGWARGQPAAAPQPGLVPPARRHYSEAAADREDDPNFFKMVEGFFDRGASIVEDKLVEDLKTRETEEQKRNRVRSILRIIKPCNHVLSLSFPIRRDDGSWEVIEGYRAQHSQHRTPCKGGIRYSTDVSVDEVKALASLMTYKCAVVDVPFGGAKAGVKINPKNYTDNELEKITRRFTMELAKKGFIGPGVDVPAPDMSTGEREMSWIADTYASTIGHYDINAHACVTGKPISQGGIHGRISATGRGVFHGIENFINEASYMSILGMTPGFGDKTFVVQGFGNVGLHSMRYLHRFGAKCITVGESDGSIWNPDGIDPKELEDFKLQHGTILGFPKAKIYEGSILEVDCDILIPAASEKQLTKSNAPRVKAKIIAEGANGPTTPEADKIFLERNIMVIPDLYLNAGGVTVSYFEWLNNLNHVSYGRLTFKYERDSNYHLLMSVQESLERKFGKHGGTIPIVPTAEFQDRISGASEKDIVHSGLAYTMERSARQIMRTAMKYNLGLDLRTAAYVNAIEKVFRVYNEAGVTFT
Chain of L-lactate dehydrogenase B chain (Sus scrofa), P00336 (P00336 whole entry): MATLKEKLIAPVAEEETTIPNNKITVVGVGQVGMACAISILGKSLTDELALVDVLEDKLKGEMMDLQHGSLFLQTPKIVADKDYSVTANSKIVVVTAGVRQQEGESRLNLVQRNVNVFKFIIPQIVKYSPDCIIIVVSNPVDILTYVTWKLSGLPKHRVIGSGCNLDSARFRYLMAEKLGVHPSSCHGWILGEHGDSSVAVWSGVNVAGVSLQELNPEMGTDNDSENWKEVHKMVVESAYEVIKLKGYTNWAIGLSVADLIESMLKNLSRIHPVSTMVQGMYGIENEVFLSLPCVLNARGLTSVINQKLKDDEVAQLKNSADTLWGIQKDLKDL
Chain of Alcohol dehydrogenase (Equus caballus) (P00328 whole entry, looked up): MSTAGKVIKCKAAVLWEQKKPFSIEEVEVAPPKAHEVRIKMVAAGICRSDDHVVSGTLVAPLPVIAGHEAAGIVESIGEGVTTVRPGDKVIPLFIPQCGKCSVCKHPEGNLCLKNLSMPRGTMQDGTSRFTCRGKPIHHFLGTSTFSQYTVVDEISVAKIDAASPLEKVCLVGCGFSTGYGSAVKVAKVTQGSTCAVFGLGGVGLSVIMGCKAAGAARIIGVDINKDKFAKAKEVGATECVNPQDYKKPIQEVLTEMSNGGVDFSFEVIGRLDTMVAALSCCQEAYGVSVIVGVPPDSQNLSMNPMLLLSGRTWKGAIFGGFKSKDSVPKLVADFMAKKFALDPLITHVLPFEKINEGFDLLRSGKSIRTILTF
Chain of Alcohol dehydrogenase (Equus caballus) (P00327 whole entry, looked up): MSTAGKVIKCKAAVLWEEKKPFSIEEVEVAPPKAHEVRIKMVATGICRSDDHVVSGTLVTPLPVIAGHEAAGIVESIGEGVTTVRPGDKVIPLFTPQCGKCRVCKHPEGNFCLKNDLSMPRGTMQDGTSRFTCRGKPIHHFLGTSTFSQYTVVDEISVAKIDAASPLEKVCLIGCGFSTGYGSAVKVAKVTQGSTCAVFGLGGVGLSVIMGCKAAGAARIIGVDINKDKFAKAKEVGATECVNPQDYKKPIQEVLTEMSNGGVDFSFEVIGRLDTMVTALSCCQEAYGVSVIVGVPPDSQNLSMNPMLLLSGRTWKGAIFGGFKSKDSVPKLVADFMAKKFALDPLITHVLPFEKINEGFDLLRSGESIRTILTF

L-lactate dehydrogenase B chain (Sus scrofa), P00336
Km [1]: 84.4 µM

Glutamate dehydrogenase 1, mitochondrial (Bos taurus), P00366
Km [2]: 20 µM

Alcohol dehydrogenase (Equus caballus) (from UniProt P00327+P00328)
Km [3]: 22.3 µM
